Test results from ChEMBL document CHEMBL2150936, “Anticancer activity of small amphipathic β²,²-amino acid derivatives” (Eur J Med Chem, 2012).
Calls of active or inactive are those of the source. No cut-off for these calls is given here.

Tests used:
[1] = test system: HT-29; assay: Cytotoxicity against human HT-29 cells after 4 hrs by MTT assay; assay type: functional, cell-based; details: HT-29, 4 h
[2] = test system: SK-MEL-5; assay: Cytotoxicity against human SK-MEL-5 cells after 4 hrs by MTT assay; assay type: functional, cell-based; details: SK-MEL-5, 4 h
[3] = test system: MDA-MB-435; assay: Cytotoxicity against human MDA-MB-435 cells after 4 hrs by MTT assay; assay type: functional, cell-based; details: MDA-MB-435, 4 h
[4] = test system: SW-620; assay: Cytotoxicity against human SW620 cells after 4 hrs by MTT assay; assay type: functional, cell-based; details: SW-620, 4 h
[5] = test system: UACC-62; assay: Cytotoxicity against human UACC62 cells after 4 hrs by MTT assay; assay type: functional, cell-based; details: UACC-62, 4 h
[6] = test system: U-251; assay: Cytotoxicity against human U251 cells after 4 hrs by MTT assay; assay type: functional, cell-based; details: U-251, 4 h
[7] = test system: HOP-92; assay: Cytotoxicity against human HOP92 cells after 4 hrs by MTT assay; assay type: functional, cell-based; details: HOP-92, 4 h
[8] = test system: 786-0; assay: Cytotoxicity against human 786-0 cells after 4 hrs by MTT assay; assay type: functional, cell-based; details: 786-0, 4 h
[9] = test system: SF-268; assay: Cytotoxicity against human SF268 cells after 4 hrs by MTT assay; assay type: functional, cell-based; details: SF-268, 4 h
[10] = test system: SR; assay: Cytotoxicity against human SR cells after 4 hrs by MTT assay; assay type: functional, cell-based
[11] = test system: SN12C; assay: Cytotoxicity against human SN12C cells after 4 hrs by MTT assay; assay type: functional, cell-based
[12] = test system: TK-10; assay: Cytotoxicity against human TK10 cells after 4 hrs by MTT assay; assay type: functional, cell-based; details: TK-10, 4 h
[13] = test system: Ramos; assay: Induction of apoptosis in human Ramos cells assessed as disruption of mitochondrial potential after 1 hr by TMRE based flow cytometry; assay type: functional, cell-based
[14] = test system: T47D; assay: Cytotoxicity against human T47D cells after 4 hrs by MTT assay; assay type: functional, cell-based
[15] = test system: OVCAR-3; assay: Cytotoxicity against human OVCAR3 cells after 4 hrs by MTT assay; assay type: functional, cell-based; details: OVCAR-3, 4 h
[16] = test system: Ramos; assay: Selectivity index, ratio of EC50 for human RBC to IC50 for human Ramos cells; assay type: functional
Summary of the method: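 Ramos IC50 came from a 4 h MTT assay: cells at 4 × 10^5 cells/ml in serum-free RPMI-1640, compounds added at once, 37 °C, 2 h MTT, read at 590 nm. RBC EC50 came from hemoglobin release at 405 nm: 1% v/v washed human erythrocytes in PBS, 1 h at 37 °C, Triton X-100 reference. SI = RBC EC50 / Ramos IC50.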

[17] = test system: SNB-75; assay: Cytotoxicity against human SNB75 cells after 4 hrs by MTT assay; assay type: functional, cell-based; details: SNB-75, 4 h
[18] = test system: NCI-H226; assay: Cytotoxicity against human NCI-H226 cells after 4 hrs by MTT assay; assay type: functional, cell-based; details: NCI-H226, 4 h
[19] = test system: NCI-H522; assay: Cytotoxicity against human NCI-H522 cells after 4 hrs by MTT assay; assay type: functional, cell-based; details: NCI-H522, 4 h
[20] = test system: KM12; assay: Cytotoxicity against human KM12 cells after 4 hrs by MTT assay; assay type: functional, cell-based; details: KM12, 4 h
[21] = test system: SF-295; assay: Cytotoxicity against human SF295 cells after 4 hrs by MTT assay; assay type: functional, cell-based; details: SF-295, 4 h
[22] = test system: MRC5; assay: Cytotoxicity against human MRC5 cells after 4 hrs by MTT assay; assay type: cell-based; details: MRC5, 4 h
Summary of the method: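 MRC-5 embryonic lung fibroblast monolayers in MEM with 10% FBS were seeded at 1 × 10^5 cells/ml, grown overnight, then medium was replaced with compound solution. Exposure was 4 h at 37 °C, 5% CO2, then MTT for 2 h. Formazan was dissolved in acidic isopropanol (0.04 N HCl) and absorbance read at 590 nm. Background-corrected viability was taken relative to medium-only control, with Triton X-100 as positive control.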

[23] = test system: MCF7; assay: Cytotoxicity against human MCF7 cells after 4 hrs by MTT assay; assay type: functional, cell-based; details: MCF7, 4 h
[24] = test system: HCT-116; assay: Cytotoxicity against human HCT116 cells after 4 hrs by MTT assay; assay type: functional, cell-based; details: HCT-116, 4 h
[25] = test system: UACC-257; assay: Cytotoxicity against human UACC257 cells after 4 hrs by MTT assay; assay type: functional, cell-based; details: UACC-257, 4 h
[26] = test system: MDA-MB-231; assay: Cytotoxicity against human MDA-MB-231 cells after 4 hrs by MTT assay; assay type: functional, cell-based; details: MDA-MB-231, 4 h
[27] = test system: SF-539; assay: Cytotoxicity against human SF539 cells after 4 hrs by MTT assay; assay type: functional, cell-based; details: SF-539, 4 h
[28] = test system: CCRF-CEM; assay: Cytotoxicity against human CCRF-CEM cells after 4 hrs by MTT assay; assay type: functional, cell-based
[29] = test system: HCT-15; assay: Cytotoxicity against human HCT15 cells after 4 hrs by MTT assay; assay type: functional, cell-based; details: HCT-15, 4 h
[30] = test system: RXF 393; assay: Cytotoxicity against human RXF393 cells after 4 hrs by MTT assay; assay type: functional, cell-based; details: RXF 393, 4 h
[31] = test system: HOP-62; assay: Cytotoxicity against human HOP62 cells after 4 hrs by MTT assay; assay type: functional, cell-based; details: HOP-62, 4 h
[32] = test system: MOLT-4; assay: Cytotoxicity against human MOLT4 cells after 4 hrs by MTT assay; assay type: functional, cell-based; details: MOLT-4, 4 h
[33] = read-out: LC50 (the source's name)

NCCNC(=O)C(CN)(Cc1ccc2ccccc2c1)Cc1ccc2ccccc2c1
IC50 [1]: 0.41 µM | TGI [1]: 1.02 µM | CC50 [1, 33]: 4.07 µM | IC50 [2]: 2.82 µM | TGI [2]: 3.02 µM | CC50 [2, 33]: 5.62 µM | IC50 [3]: 1.02 µM | TGI [3]: 2 µM | CC50 [3, 33]: 5.62 µM | IC50 [4]: 0.35 µM | TGI [4]: 0.83 µM | CC50 [4, 33]: 3.39 µM | IC50 [5]: 3.31 µM | TGI [5]: 3.31 µM | CC50 [5, 33]: 5.75 µM | IC50 [6]: 1.48 µM | TGI [6]: 2.14 µM | CC50 [6, 33]: 4.68 µM | IC50 [7]: 3.72 µM | TGI [7]: 3.47 µM | CC50 [7, 33]: 7.24 µM | IC50 [8]: 3.16 µM | TGI [8]: 3.31 µM | CC50 [8, 33]: 6.31 µM | IC50 [9]: 2.82 µM | TGI [9]: 3.02 µM | CC50 [9, 33]: 6.03 µM | IC50 [10]: 0.35 µM | TGI [10]: 0.62 µM | IC50 [11]: 3.24 µM | TGI [11]: 3.31 µM | CC50 [11, 33]: 6.17 µM | IC50 [12]: 3.09 µM | TGI [12]: 3.16 µM | CC50 [12, 33]: 6.03 µM | Activity [13]: Active | IC50 [14]: 3.8 µM | TGI [14]: 3.39 µM | CC50 [14, 33]: 7.59 µM | IC50 [15]: 2.82 µM | TGI [15]: 2.88 µM | CC50 [15, 33]: 5.62 µM | Selectivity Index [16]: 112 | IC50 [17]: 2.75 µM | TGI [17]: 2.69 µM | CC50 [17, 33]: 5.25 µM | IC50 [18]: 3.31 µM | TGI [18]: 3.39 µM | CC50 [18, 33]: 7.24 µM | IC50 [19]: 3.09 µM | TGI [19]: 3.24 µM | CC50 [19, 33]: 6.46 µM | IC50 [20]: 0.74 µM | TGI [20]: 1.7 µM | CC50 [20, 33]: 4.57 µM | IC50 [21]: 2.51 µM | TGI [21]: 2.69 µM | CC50 [21, 33]: 5.75 µM | EC50 [22]: 22 µM | IC50 [23]: 1.35 µM | TGI [23]: 2.24 µM | CC50 [23, 33]: 5.5 µM | IC50 [24]: 0.65 µM | TGI [24]: 1.74 µM | CC50 [24, 33]: 4.37 µM | IC50 [25]: 3.39 µM | TGI [25]: 3.39 µM | CC50 [25, 33]: 5.89 µM | IC50 [26]: 3.02 µM | TGI [26]: 3.09 µM | CC50 [26, 33]: 6.03 µM | IC50 [27]: 2.69 µM | TGI [27]: 2.88 µM | CC50 [27, 33]: 5.62 µM | IC50 [28]: 2.24 µM | TGI [28]: 3.39 µM | CC50 [28, 33]: 9.12 µM | IC50 [29]: 0.79 µM | TGI [29]: 1.91 µM | CC50 [29, 33]: 5.01 µM | IC50 [30]: 2.69 µM | TGI [30]: 2.69 µM | CC50 [30, 33]: 5.5 µM | IC50 [31]: 2.82 µM | TGI [31]: 2.88 µM | CC50 [31, 33]: 5.62 µM | IC50 [32]: 1.41 µM | TGI [32]: 2.69 µM
